Data published in ChEMBL document CHEMBL1126799, “Synthesis of antimicrobial agents. 5. In vivo metabolism of 7-(4-hydroxypiperazin-1-yl)quinolones” (1993).
Converted amounts (≈) assume the structure as drawn.

Legend:
Proteus vulgaris = assay: Tested in vitro against Proteus vulgaris OX-19 by agar dilution method; assay type: functional
How it was run: (§1)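 MIC by 2-fold agar dilution on Mueller–Hinton agar (footnote says sensitivity test agar).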

Escherichia coli = assay: Tested in vitro against Escherichia coli NIHJ JC-2 by agar dilution method; assay type: functional; how it was run: as §1
[1] = system: Staphylococcus epidermidis; assay: Tested in vitro against Staphylococcus epidermidis IAM12896 by agar dilution method; assay type: functional; how it was run: as §1
Pseudomonas aeruginosa [2] = assay: Tested in vivo against Pseudomonas aeruginosa E-2 in mice after peroral dose of drug with 0.5% sodium carboxy methyl cellulose; assay type: functional; conditions: po
How it was run: (§2)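 Mice infected, then given compound orally 1 h post-infection as a suspension in 0.5% sodium CMC. ED50 calculated from cumulative mortality on day 7 post-infection by shortened Weil method.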

Pseudomonas aeruginosa [3] = assay: Tested in vitro against Pseudomonas aeruginosa E-2 by agar dilution method; assay type: functional; how it was run: as §1
Staphylococcus aureus [4] = assay: Tested in vitro against Staphylococcus aureus IID803 by agar dilution method; assay type: functional; how it was run: as §1
Staphylococcus aureus [5] = assay: Tested in vitro against Staphylococcus aureus FDA209P JC-1 by agar dilution method; assay type: functional; how it was run: as §1
Klebsiella pneumoniae = assay: Tested in vitro against Klebsiella pneumoniae PCI-602 by agar dilution method; assay type: functional; how it was run: as §1
Serratia marcescens = assay: Tested in vitro against Serratia marcescens IAM1184 by agar dilution method; assay type: functional; how it was run: as §1
Salmonella typhimurium = assay: Tested in vitro against Salmonella Typhimurium IID971 by agar dilution method; assay type: functional, Salmonella enterica subsp. enterica serovar Typhimurium; conditions: Salmonella enterica; how it was run: as §1
Bacillus subtilis = assay: Tested in vitro against Bacillus subtilis ATCC 6633 by agar dilution method; assay type: functional; how it was run: as §1
Pseudomonas aeruginosa [6] = assay: Tested in vitro against Pseudomonas aeruginosa IFO3445 by agar dilution method; assay type: functional; how it was run: as §1
Staphylococcus aureus [7] = assay: Tested in vivo against Staphylococcus aureus IID803 in mice after peroral dose of drug with 0.5% sodium carboxy methyl cellulose; assay type: functional; conditions: po; how it was run: as §2

Structure (SMILES)	MIC (Proteus vulgaris)	MIC (Escherichia coli)	MIC [1]	MIC (Pseudomonas aeruginosa [3])	MIC (Staphylococcus aureus [4])	MIC (Staphylococcus aureus [5])	MIC (Klebsiella pneumoniae)	MIC (Serratia marcescens)	MIC (Salmonella typhimurium)	MIC (Bacillus subtilis)	MIC (Pseudomonas aeruginosa [6])	ED50 (Pseudomonas aeruginosa [2])	ED50 (Staphylococcus aureus [7])
O=C(O)c1cn(C2CC2)c2c(F)c(N3CCNCC3)c(F)cc2c1=O	0.05 µg/mL (≈ 0.143 µM)	0.05 µg/mL (≈ 0.143 µM)	0.78 µg/mL (≈ 2.23 µM)	0.78 µg/mL (≈ 2.23 µM)	0.39 µg/mL (≈ 1.12 µM)	0.2 µg/mL (≈ 0.573 µM)	0.025 µg/mL (≈ 0.0716 µM)	0.39 µg/mL (≈ 1.12 µM)	0.025 µg/mL (≈ 0.0716 µM)	0.1 µg/mL (≈ 0.286 µM)	0.78 µg/mL (≈ 2.23 µM)	6.7 mg/kg	5.82 mg/kg
O=C(O)c1cn(C2CC2)c2cc(N3CCNCC3)c(F)cc2c1=O [CIPROFLOXACIN]	0.05 µg/mL (≈ 0.151 µM)		1.56 µg/mL (≈ 4.71 µM)	0.78 µg/mL (≈ 2.35 µM)	0.78 µg/mL (≈ 2.35 µM)	0.39 µg/mL (≈ 1.18 µM)	0.025 µg/mL (≈ 0.0754 µM)	0.39 µg/mL (≈ 1.18 µM)	0.025 µg/mL (≈ 0.0754 µM)	0.1 µg/mL (≈ 0.302 µM)	0.78 µg/mL (≈ 2.35 µM)	30.8 mg/kg	35.4 mg/kg
CCn1cc(C(=O)O)c(=O)c2cc(F)c(N3CCNCC3)cc21 [NORFLOXACIN]	0.2 µg/mL (≈ 0.626 µM)	0.39 µg/mL (≈ 1.22 µM)	3.13 µg/mL (≈ 9.8 µM)	3.13 µg/mL (≈ 9.8 µM)	1.56 µg/mL (≈ 4.89 µM)	0.39 µg/mL (≈ 1.22 µM)	0.1 µg/mL (≈ 0.313 µM)	0.78 µg/mL (≈ 2.44 µM)	0.1 µg/mL (≈ 0.313 µM)	0.39 µg/mL (≈ 1.22 µM)	3.13 µg/mL (≈ 9.8 µM)	107 mg/kg	91.7 mg/kg
CC1COc2c(N3CCN(C)CC3)c(F)cc3c(=O)c(C(=O)O)cn1c23 (stereo unspecified) [OFLOXACIN]	0.1 µg/mL (≈ 0.277 µM)	0.2 µg/mL (≈ 0.553 µM)	0.78 µg/mL (≈ 2.16 µM)	3.13 µg/mL (≈ 8.66 µM)	0.78 µg/mL (≈ 2.16 µM)	0.39 µg/mL (≈ 1.08 µM)	0.1 µg/mL (≈ 0.277 µM)	0.78 µg/mL (≈ 2.16 µM)	0.1 µg/mL (≈ 0.277 µM)	0.2 µg/mL (≈ 0.553 µM)	3.13 µg/mL (≈ 8.66 µM)	54.5 mg/kg	8.84 mg/kg

Continued, in another order:

MIC (Proteus vulgaris)	MIC (Escherichia coli)	MIC [1]	MIC (Pseudomonas aeruginosa [3])	MIC (Staphylococcus aureus [4])	MIC (Staphylococcus aureus [5])	MIC (Klebsiella pneumoniae)	MIC (Serratia marcescens)	MIC (Salmonella typhimurium)	MIC (Bacillus subtilis)	MIC (Pseudomonas aeruginosa [6])	Structure (SMILES)	ED50 (Pseudomonas aeruginosa [2])	ED50 (Staphylococcus aureus [7])
0.1 µg/mL (≈ 0.265 µM)	0.1 µg/mL (≈ 0.265 µM)	0.78 µg/mL (≈ 2.07 µM)	3.13 µg/mL (≈ 8.29 µM)	0.39 µg/mL (≈ 1.03 µM)	0.39 µg/mL (≈ 1.03 µM)	0.025 µg/mL (≈ 0.0662 µM)	0.78 µg/mL (≈ 2.07 µM)	0.1 µg/mL (≈ 0.265 µM)	0.1 µg/mL (≈ 0.265 µM)	3.13 µg/mL (≈ 8.29 µM)	CC1CN(c2c(F)cc3c(=O)c(C(=O)O)cn(C4CC4)c3c2F)CC(C)N1 (stereo unspecified)	11.7 mg/kg	2.21 mg/kg
0.05 µg/mL (≈ 0.138 µM)	0.05 µg/mL (≈ 0.138 µM)	0.78 µg/mL (≈ 2.15 µM)	1.56 µg/mL (≈ 4.29 µM)	0.2 µg/mL (≈ 0.55 µM)	0.39 µg/mL (≈ 1.07 µM)	0.0125 µg/mL (≈ 0.0344 µM)	0.39 µg/mL (≈ 1.07 µM)	0.025 µg/mL (≈ 0.0688 µM)	0.05 µg/mL (≈ 0.138 µM)	1.56 µg/mL (≈ 4.29 µM)	CC1CN(c2c(F)cc3c(=O)c(C(=O)O)cn(C4CC4)c3c2F)CCN1 (stereo unspecified)	8.84 mg/kg	2.21 mg/kg
0.39 µg/mL (≈ 0.991 µM)	0.78 µg/mL (≈ 1.98 µM)	0.39 µg/mL (≈ 0.991 µM)	12.5 µg/mL (≈ 31.8 µM)	0.2 µg/mL (≈ 0.508 µM)	0.2 µg/mL (≈ 0.508 µM)	0.1 µg/mL (≈ 0.254 µM)	6.25 µg/mL (≈ 15.9 µM)	0.78 µg/mL (≈ 1.98 µM)	0.05 µg/mL (≈ 0.127 µM)	12.5 µg/mL (≈ 31.8 µM)	CC1CN(c2c(F)cc3c(=O)c(C(=O)O)cn(C4CC4)c3c2F)CC(C)N1O (stereo unspecified)	35.4 mg/kg	1.67 mg/kg
0.1 µg/mL (≈ 0.264 µM)	0.1 µg/mL (≈ 0.264 µM)	0.78 µg/mL (≈ 2.06 µM)	3.13 µg/mL (≈ 8.25 µM)	0.2 µg/mL (≈ 0.527 µM)	0.39 µg/mL (≈ 1.03 µM)	0.025 µg/mL (≈ 0.0659 µM)	0.78 µg/mL (≈ 2.06 µM)	0.05 µg/mL (≈ 0.132 µM)	0.025 µg/mL (≈ 0.0659 µM)	3.13 µg/mL (≈ 8.25 µM)	CC1CN(c2c(F)cc3c(=O)c(C(=O)O)cn(C4CC4)c3c2F)CCN1O (stereo unspecified)	22.9 mg/kg	1.67 mg/kg
0.05 µg/mL (≈ 0.137 µM)	0.1 µg/mL (≈ 0.274 µM)	0.78 µg/mL (≈ 2.14 µM)	1.56 µg/mL (≈ 4.27 µM)	0.39 µg/mL (≈ 1.07 µM)	0.39 µg/mL (≈ 1.07 µM)	0.025 µg/mL (≈ 0.0684 µM)	0.78 µg/mL (≈ 2.14 µM)	0.025 µg/mL (≈ 0.0684 µM)	0.05 µg/mL (≈ 0.137 µM)	1.56 µg/mL (≈ 4.27 µM)	O=C(O)c1cn(C2CC2)c2c(F)c(N3CCN(O)CC3)c(F)cc2c1=O	4.81 mg/kg	3.34 mg/kg
